# Results from ChEMBL document CHEMBL1649111, “Restoration of susceptibility of intracellular methicillin-resistant Staphylococcus aureus to beta-lactams: comparison of strains, cells, and antibiotics” (Antimicrob Agents Chemother, 2008).
# Columns and labels:
# [1] = system: Staphylococcus aureus; assay: Antimicrobial activity against hospital acquired methicillin-resistant and vancomycin-intermediate Staphylococcus aureus NRS126 obtained from bloodstream infection of patient infected in human THP-1 cells assessed as decrease in bacterial growth after 24 hrs at pH 5.5; format: functional, organism-based; conditions: NRS126, THP-1, 24 h
# Procedure, shortened: (§1)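 Bacteria phagocytosed by unactivated human THP-1 macrophages, then incubated 24 h with extracellular antibiotic at about 0.01× to 100× the pH 5.5 broth MIC. CFU per mg cell protein counted against the original inoculum, n = 3. A Hill-equation fit (slope factor 1) gave Emin and Emax, extrapolated to infinitely low and high concentration, and EC50. Static concentration was graphically interpolated.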
# [2] = Chemical stability of the compound assessed as compound remaining after 24 hrs in PBS buffer by HPLC analysis at pH 7.4; format: physicochemical; conditions: read-out: Activity
# Procedure, shortened: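 Drug at 50 mg/liter initial concentration incubated 24 h at 37°C in buffered medium at pH 7.4 or 5.5. Remaining drug measured by HPLC signal disappearance; mobile phase 25 mM phosphate buffer pH 6.7 with acetonitrile (75:25).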
# [3] = system: Staphylococcus aureus; assay: Bacteriostatic activity against intracellular beta-lactamase negative methicillin-susceptible Staphylococcus aureus ATCC 25923 infected in human keratinocytes assessed as decrease in bacterial growth after 24 hrs at pH 7.4; format: functional
# Procedure, shortened: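 Primary human skin keratinocytes or Calu-3 bronchial epithelial cells infected with MSSA ATCC 25923 at 5 × 10⁷ to 1 × 10⁸ bacteria/ml, 2 h internalization. Postphagocytosis inoculum 1.5 × 10⁶ to 3.0 × 10⁶ CFU/mg protein. Cloxacillin concentration range for 24 h; CFU/mg protein change vs. inoculum (n = 3). Hill fit gives Emin/Emax; static concentration by graphical interpolation.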
# [4] = system: Staphylococcus aureus; assay: Antimicrobial activity against animal acquired methicillin-resistant Staphylococcus aureus N7112046 infected in human THP-1 cells assessed as increase in bacterial count from original inoculum at low compound concentration after 24 hrs at pH 5.5; format: functional; procedure, shortened: as §1
# [5] = system: Staphylococcus aureus; assay: Bacteriostatic activity against constitutive beta-lactamase negative methicillin-resistant Staphylococcus aureus COL NRS100 infected in human THP-1 cells assessed as decrease in bacterial growth after 24 hrs at pH 5.5; format: functional
# Procedure, shortened: (§2)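 Human THP-1 macrophages infected with each S. aureus strain. Cloxacillin added extracellularly at about 0.01× to 100× the broth MIC measured at pH 5.5, with gentamicin 0.5 mg/liter to stop extracellular growth. Incubated 24 h. CFU counted per mg cell protein as change from the post-phagocytosis inoculum, n = 3. Emin, Emax and EC50 from a Hill fit; static concentration by graphical interpolation.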
# [6] = system: Staphylococcus aureus; assay: Bacteriostatic activity against hospital acquired methicillin-resistant Staphylococcus aureus HMC546 infected in human THP-1 cells assessed as decrease in bacterial growth after 24 hrs at pH 5.5; format: functional; procedure, shortened: as §2
# [7] = system: Staphylococcus aureus; assay: Antimicrobial activity against beta-lactamase negative methicillin-susceptible Staphylococcus aureus ATCC 25923 infected in human THP-1 cells assessed as increase in bacterial count from original inoculum at low compound concentration after 24 hrs at pH 5.5; format: functional
# Procedure, shortened: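 MSSA ATCC 25923 phagocytized by unactivated THP-1 macrophages; extracellular antibiotic from about 0.01× to 100× the broth MIC at pH 5.5, with gentamicin 0.5 mg/liter to block extracellular growth. CFU per mg cell protein counted at 24 h vs. original inoculum (n = 3). A Hill equation (slope factor 1) gives Emin/Emax, extrapolated to infinitely low/high concentration. Static concentration is read by graphical interpolation.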
# [8] = system: Staphylococcus aureus; assay: Antimicrobial activity against constitutive beta-lactamase negative methicillin-resistant Staphylococcus aureus COL NRS100 by broth microdilution method at pH 5.5; format: functional
# [9] = system: Staphylococcus aureus; assay: Antimicrobial activity against hospital acquired methicillin-resistant Staphylococcus aureus N4120210 obtained from urinary tract infection patient by broth microdilution method at pH 5.5; format: functional; conditions: N4120210, Urine
# [10] = system: Staphylococcus aureus; assay: Antimicrobial activity against Panton-valentine leukocidin positive community acquired methicillin-resistant Staphylococcus aureus N4090440 obtained from wound infection of patient by broth microdilution method at pH 7.4; format: functional
# Procedure, shortened: (§3)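 Minimal inhibitory concentration by broth microdilution at pH 7.4, read in mg/liter. The MRSA genotype was confirmed by mecA PCR, and the SCCmec subgroup was assigned by multiplex PCR.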
# [11] = system: Staphylococcus aureus; assay: Antimicrobial activity against intracellular beta-lactamase negative methicillin-susceptible Staphylococcus aureus ATCC 25923 infected in activated human THP-1 cells assessed as increase in bacterial count from original inoculum at low compound concentration after 24 hrs at pH 7.4; format: functional
# [12] = system: Staphylococcus aureus; assay: Bacteriostatic activity against hospital acquired methicillin-resistant and vancomycin-intermediate Staphylococcus aureus VRS2 infected in human THP-1 cells assessed as decrease in bacterial growth after 24 hrs at pH 5.5; format: functional; procedure, shortened: as §2
# [13] = system: Staphylococcus aureus; assay: Antimicrobial activity against animal acquired methicillin-resistant Staphylococcus aureus N7112046 by broth microdilution method at pH 7.4; format: functional
# [14] = system: Staphylococcus aureus; assay: Antimicrobial activity against Panton-valentine leukocidin positive community acquired methicillin-resistant Staphylococcus aureus NRS192 obtained from patient with pneumonia and septic arthritis infected in human THP-1 cells assessed as decrease in bacterial growth after 24 hrs at pH 5.5; format: functional, organism-based; conditions: NRS192, THP-1, 24 h; procedure, shortened: as §1
# [15] = system: Staphylococcus aureus; assay: Antimicrobial activity against hospital acquired methicillin-resistant Staphylococcus aureus N4120210 obtained from urinary tract infection of patient infected in human THP-1 cells assessed as decrease in bacterial growth after 24 hrs at pH 5.5; format: functional, organism-based; conditions: N4120210, THP-1, Urine
# Procedure, shortened: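 THP-1 macrophages were infected, then incubated 24 h with cloxacillin at extracellular concentrations from about 0.01× to 100× the MIC measured in broth at pH 5.5, with gentamicin 0.5 mg/liter to block extracellular growth. CFU per mg cell protein were counted as change from the original inoculum (n = 3). A Hill-equation fit gave Emax, EC50 (multiples of MIC) and static concentration.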
# [16] = system: THP-1; assay: Ratio of intracellular to extracellular drug level in human THP1 cells at 250 mg/L after 24 hrs; format: ADME, cell-based; conditions: thp-1, 24 h
# Procedure, shortened: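 THP-1 cells incubated 24 h at 250 mg/liter extracellular drug. Cell lysates assayed microbiologically with MSSA ATCC 25923; content expressed per mg total protein. Cellular/extracellular ratio calculated assuming cell volume of 5 μl per mg protein.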
# [17] = system: Staphylococcus aureus; assay: Antimicrobial activity against hospital acquired methicillin-resistant and vancomycin-intermediate Staphylococcus aureus NRS18 obtained from wound, skin and soft tissue infection of patient infected in human THP-1 cells assessed as increase in bacterial count from original inoculum at low compound concentration after 24 hrs at pH 5.5; format: functional; procedure, shortened: as §2
# [18] = system: Staphylococcus aureus; assay: Antimicrobial activity against Panton-valentine leukocidin positive community acquired methicillin-resistant Staphylococcus aureus N4090440 obtained from wound infection of patient infected in human THP-1 cells assessed as decrease in bacterial count from original inoculum at high compound concentration after 24 hrs at pH 5.5; format: functional; procedure, shortened: as §1
# [19] = system: Staphylococcus aureus; assay: Antimicrobial activity against hospital acquired methicillin-resistant and vancomycin-intermediate Staphylococcus aureus NRS126 obtained from patient with bloodstream infection by broth microdilution method at pH 7.4; format: functional; procedure, shortened: as §3
# [20] = system: Staphylococcus aureus; assay: Antimicrobial activity against intracellular hospital acquired methicillin-resistant Staphylococcus aureus ATCC 33591 infected in human Calu3 cells assessed as increase in bacterial count from original inoculum at low compound concentration after 24 hrs at pH 7.4; format: functional, Calu-3
# Procedure, shortened: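 Primary human skin keratinocytes or Calu-3 bronchial epithelial cells, given an inoculum of 5 × 10⁷ to 1 × 10⁸ bacteria/ml and 2 h for internalization. Post-phagocytosis load 1.5 × 10⁶ to 3.0 × 10⁶ CFU per mg cell protein. Cloxacillin dose range in mg/liter for 24 h, n = 3. Hill-derived Emin, Emax and EC50; static concentration interpolated.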
smiles,measurement,setting,value
Cc1onc(-c2ccccc2Cl)c1C(=O)N[C@@H]1C(=O)N2[C@@H]1SC(C)(C)[C@@H]2C(=O)O [CLOXACILLIN],EC50,[1],5.33 ×MIC
same,remaining at 24 h,[2],97.8%
same,Activity,[3],1.1 mg/L
same,log10cfu,[4],1.84
same,Activity,[5],8.31 ×MIC
same,Activity,[6],11.7 ×MIC
same,log10cfu,[7],1.96
same,MIC,[8],0.25 mg/L
same,MIC,[9],0.06 mg/L
same,MIC,[10],0.5 mg/L
same,log10cfu,[11],3.05
same,Activity,[12],8.12 mg/L
same,MIC,[13],512 mg/L
same,EC50,[14],6.07 ×MIC
same,EC50,[15],8.51 ×MIC
same,Ratio,[16],0.28
same,log10cfu,[17],2.07
same,log10cfu,[18],0.45
same,MIC,[19],16 mg/L
same,log10cfu,[20],2.39
